TRPC4 inh – inhibitors of mouse TRPC4 channel, primary screen, Fluo4 calcium, HEK293 TRPC4beta/mu-opioid cells | Short transient receptor potential channel 4 (Mus musculus), Q9QUQ5 | DAMGO-evoked Fluo4 calcium flux; hits give low values | B-score at 10 µM | hit rate 0.39% among 300,000;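 active means B-score over 3 SD under the library average, no early fluorescence shift, positive overall ratio signal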
Target sequence (Q9QUQ5 whole entry, looked up): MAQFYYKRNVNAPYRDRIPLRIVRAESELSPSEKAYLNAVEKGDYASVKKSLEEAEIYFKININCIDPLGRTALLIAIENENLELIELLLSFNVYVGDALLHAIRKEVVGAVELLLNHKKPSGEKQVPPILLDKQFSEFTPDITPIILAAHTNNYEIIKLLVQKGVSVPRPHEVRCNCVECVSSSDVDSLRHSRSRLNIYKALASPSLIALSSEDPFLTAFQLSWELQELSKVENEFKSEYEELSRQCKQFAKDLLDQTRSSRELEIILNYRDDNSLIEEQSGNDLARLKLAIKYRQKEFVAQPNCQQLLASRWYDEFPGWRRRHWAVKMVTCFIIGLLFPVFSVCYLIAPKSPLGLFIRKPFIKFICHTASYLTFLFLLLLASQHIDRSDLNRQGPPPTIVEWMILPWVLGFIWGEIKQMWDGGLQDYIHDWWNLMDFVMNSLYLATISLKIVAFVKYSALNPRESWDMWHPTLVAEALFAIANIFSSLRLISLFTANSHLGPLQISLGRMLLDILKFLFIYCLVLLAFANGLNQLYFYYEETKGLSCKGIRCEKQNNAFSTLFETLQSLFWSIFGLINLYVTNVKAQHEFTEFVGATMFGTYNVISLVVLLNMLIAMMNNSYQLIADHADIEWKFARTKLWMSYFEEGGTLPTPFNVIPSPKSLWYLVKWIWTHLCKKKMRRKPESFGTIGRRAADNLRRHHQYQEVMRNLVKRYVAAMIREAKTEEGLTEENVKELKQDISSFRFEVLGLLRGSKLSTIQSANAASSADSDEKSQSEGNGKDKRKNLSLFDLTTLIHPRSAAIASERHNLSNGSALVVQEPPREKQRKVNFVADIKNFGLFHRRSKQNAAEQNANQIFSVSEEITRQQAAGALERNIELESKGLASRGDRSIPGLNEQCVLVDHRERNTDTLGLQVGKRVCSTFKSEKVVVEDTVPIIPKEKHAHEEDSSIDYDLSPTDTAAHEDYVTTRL
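Assay system: HEK293 cells with stable TRPC4beta plus mu-opioid receptor expression. Dosing: single dose. Measured by: Fluo4 Ca2+ flux fluorescence. Also added: DAMGO in two steps, submaximal then maximal. Read-out: B score from integrated Fluo4 fluorescence ratio.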
TRPC4 agonist – activators of mouse TRPC4 channel, primary screen, Fluo4 calcium, HEK293 TRPC4beta/mu-opioid cells. Short transient receptor potential channel 4 (Mus musculus), Q9QUQ5. Fluo4 calcium fluorescence; hits give high values. B-score at 10 µM. hit rate 0.49% among 310,000. AID 2237, 2010;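 active means B-score above 5 SD of library B-scores, and initial fluorescence ratio not above library mean plus 5 SD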;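 further: positive B-score marks a calcium rise read as TRPC4 activation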
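Assay system: HEK293 stable line with TRPC4beta plus mu-opioid receptor; schedule: 45 min room-temperature Fluo4 loading, 110 s read; technique: kinetic Fluo4 calcium fluorescence; evaluation: integrated baseline-normalised fluorescence ratio, converted to per-well B score; controls: buffer (low) and maximal DAMGO (high)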
TRPC6 activator – mouse TRPC6 channel activators, primary screen, cell-based, HEK293, membrane potential dye; Short transient receptor potential channel 6 (Mus musculus), Q61143; B-score at 10 µM; HEK293-TRPC6 membrane potential dye fluorescence; hits give high values; hit rate 0.13% among 310,000;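 active means B-score of the integrated fluorescence ratio above library mean plus 3 SD, and starting fluorescence ratio within library mean plus 5 SD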;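 further: higher score means more depolarization so channel activation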
TRPC4 potent – positive allosteric modulators of TRPC4, primary screen, cell-based, mouse TRPC4beta, HEK293 mu-opioid, Fluo-4 calcium | hit rate 0.42% among 310,000 | B-score at 10 µM | DAMGO EC20, Fluo-4 Ca2+ flux; hits give high values | Short transient receptor potential channel 4 (Mus musculus), Q9QUQ5;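 active means B-score of calcium response area above 5 SD of library B-scores, with initial fluorescence ratio within 5 SD of library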;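 further: B-score of integrated fluorescence ratio over time as area under calcium response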
TRPC6 inh – mouse TRPC6 channel inhibitors, primary screen, cell-based, HEK293, membrane potential dye. Short transient receptor potential channel 6 (Mus musculus), Q61143. ACh-evoked depolarization; hits give low values. B-score at 10 µM. hit rate 1.1% among 310,000. AID 2553, 2010;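 active means B-score under library mean minus 3 SD, initial fluorescence not abnormally high, positive integrated signal ratio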;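 further: B-score derived from integrated fluorescence ratio over the kinetic read; more negative B-score means stronger inhibition of depolarization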
TRPC4 sel inh 2 – second check of whether TRPC6 inhibitors also affect mouse TRPC4; shares compounds with TRPC6 inh; HEK293 TRPC4/MOR, membrane potential dye fluorescence; channel activated by saturating DAMGO dose; inhibition, % at 10 µM; hit rate 42% among 920;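 active means compounds whose fluorescence signal differed from control wells by over 3 SD, either direction, in both duplicate plates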
TRPC4 spec – mouse TRPC4 modulation by TRPC6 hits, confirmation, selectivity assay for TRPC6 inhibitor project, cell-based, HEK293 TRPC4/mu-opioid, membrane potential dye; shares compounds with TRPC6 inh; membrane potential fluorescence; activity change, negative = inhibition, % at 10 µM; hit rate 61% among 920; AID 2777, 2010;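 active means rise or fall in signal beyond 3 SD of buffer-only wells in both replicate plates, either sign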;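 further: integrated kinetic ratio of fluorescence range over baseline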
HEK293 MPD ctr 2-1 – nonspecific membrane potential effects, parental HEK293, confirmation, counter-screen for TRPC6 inhibitor project, cell-based, second counter screen; parental HEK293 membrane potential dye fluorescence; maximal acetylcholine challenge after compound addition; hit rate 31% among 920; signal change vs control, % at 10 µM; shares compounds with TRPC6 inh; AID 2779, 2010;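 active means membrane potential signal moving either way by over 3 SD of the maximum-effect control, in both duplicate plates, meaning non-specific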
HEK293 MPD ctr-1 – membrane potential modulation in parental HEK293, confirmation, counter-screen for TRPC6 inhibitor project, cell-based; membrane potential signal change, % at 10 µM; shares compounds with TRPC6 inh; hit rate 60% among 920; parental HEK293 membrane potential dye fluorescence;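 active means membrane potential signal shifting up or down by more than 3 SD of buffer-only wells, on both duplicate plates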
HEK293 MPD ctr-2 – parental HEK293 membrane potential modulation, confirmation, counter-screen for TRPC6 modulator project, cell-based; shares compounds with TRPC6 inh; membrane potential dye fluorescence; membrane potential signal change, % at 10 µM; hit rate 51% among 2,400; AID 488924, 2010;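 active means membrane potential signal moves up or down beyond 5 SD from buffer-only wells, on both duplicate plates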
HEK293 MPD ctr 2-2 – second counter-screen for TRPC6 modulators: effect in parental HEK293 cells. shares compounds with TRPC6 inh. inhibition, % at 10 µM. membrane potential dye fluorescence; after compound, maximal acetylcholine stimulation. hit rate 14% among 2,400. AID 488926;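 active means membrane potential signal drops by more than 5 SD from the mean control signal, in both duplicate plates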;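 further: plate controls were acetylcholine ECmax control wells for no effect and buffer only wells for full effect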
TRPC4 ctr mod – TRPC4 modulation by TRPC6 hit compounds, confirmation, selectivity assay for TRPC6 modulator project, cell-based, HEK293 TRPC4/mu-opioid, membrane potential dye, mouse. shares compounds with TRPC6 inh. membrane potential fluorescence. percent change from control (negative = decrease, positive = increase), % at 10 µM. hit rate 69% among 2,400;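 active means membrane potential signal moved up or down beyond 5 SD of buffer control wells, in both duplicate plates, actives on both sides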;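 further: plate controls were assay buffer wells for no effect and DAMGO maximal-effect wells for full effect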
TRPC4 ctr inh 2 – mouse TRPC4 off-target activity of TRPC6 modulators, second screen; shares compounds with TRPC6 inh; HEK293 TRPC4/mu-opioid, membrane potential dye fluorescence; stimulated with maximal-effect DAMGO; inhibition, % at 10 µM; hit rate 55% among 2,400; AID 488928;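 active means drop in membrane potential signal beyond 5 SD of the control wells in both duplicate plates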;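 further: TRPC4 counter screen for TRPC6 hits run under conditions tuned for TRPC6 not TRPC4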
TRPC6 inh conf – mouse TRPC6 channel inhibitors, confirmation, HEK293 cells, membrane potential dye, duplicate. shares compounds with TRPC6 inh. AID 488960, 2010. ACh-evoked depolarization. inhibition, % at 10 µM. hit rate 43% among 3,300;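 active means fluorescence ratio falls more than 5 SD below the full-stimulation control mean, in both duplicate runs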;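 further: integrated fluorescence ratio of peak minus minimum over baseline after agonist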
TRPC6 act conf – mouse TRPC6 channel activators, confirmation, HEK293 cells, membrane potential dye, duplicate; shares compounds with TRPC6 inh; HEK293-TRPC6 membrane potential dye fluorescence, FDSS; activation, % at 10 µM; hit rate 11% among 2,800;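 active means ratio signal rise beyond 5 SD above unstimulated control wells' mean, seen in both duplicate runs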;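 further: plate controls were buffer EC0 wells for no effect and acetylcholine ECmax response for full effect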
Numbers without * were called inactive; i = inactive; · = not tested or not shown. Sampled rows, rich in hits. Any-hit rate of the full collection: about 2.3%.

SMILES	TRPC4 inh	TRPC4 agonist	TRPC6 activator	TRPC4 potent	TRPC6 inh	HEK293 MPD ctr-2	HEK293 MPD ctr 2-2	TRPC4 ctr mod	TRPC4 ctr inh 2	TRPC6 inh conf	TRPC6 act conf	others
CCc1ccc(NC(=O)CSc2nncn2-c2cccnc2)cc1	i	i	i	i	i	·	·	·	·	·	·
COc1ccccc1OCCNC(=O)c1ccc(C)o1	i	i	i	i	i	·	·	·	·	·	·
CCNC(=O)c1cc2c(=O)n3cccc(C)c3nc2n(Cc2ccc(C)cc2)c1=N	i	i	i	i	-6.08*	-146.0%*	i	-28.0%*	40.0%*	i	i
CC(=O)Nc1cccc(N2C(=O)CC(Cc3ccccc3)C2=O)c1 (stereo not given)	i	i	i	i	i	·	·	·	·	·	·
O=C(CNC(=O)c1cccs1)NCC(=O)OCc1ccc(F)cc1	i	i	i	i	i	·	·	·	·	·	·
OC(CCN1CCCC1)(c1ccccc1)C1CCCCC1 (stereo not given)	i	i	i	i	-8.15*	·	·	·	·	79.1%*	·	TRPC4 sel inh 2=i;TRPC4 spec=24.2%*;HEK293 MPD ctr 2-1=-14.0%*;HEK293 MPD ctr-1=15.3%*
CN(C)CCNC(=O)c1ccc2c(c1)N(Cc1ccc(F)cc1)CCS2	i	i	i	i	-6.41*	i	i	i	73.5%*	66.0%*	i
Cc1cccn2c(=O)c3cc(C(=O)NCc4ccco4)c(=N)n(C(C)C)c3nc12	i	i	i	i	-8.05*	·	·	·	·	i	i	TRPC4 sel inh 2=i;TRPC4 spec=-30.6%*;HEK293 MPD ctr 2-1=i;HEK293 MPD ctr-1=-445.5%*
C=CCN(c1ccccc1)S(=O)(=O)c1cccc(C(=O)NC2CCN(Cc3ccccc3)CC2)c1	i	i	i	i	-6.57*	i	i	i	57.0%*	i	i
CCC1(c2ccccc2)NC(=O)N(CC(=O)Nc2cc(S(=O)(=O)N3CCCCC3)ccc2OC(C)C)C1=O (stereo not given)	i	i	i	i	i	·	·	·	·	·	·
CCOC(=O)c1c(-c2ccccc2)nnn1-c1nc(OCC)nc(N2CCCCC2)n1	i	i	15.8*	i	i	354.5%*	i	91.0%*	i	i	176.5%*
CN(c1ccccc1)P(=O)(N(C)c1ccccc1)N(C)c1ccccc1	i	i	i	i	-9.51*	·	·	·	·	66.2%*	·	TRPC4 sel inh 2=i;TRPC4 spec=28.9%*;HEK293 MPD ctr 2-1=i;HEK293 MPD ctr-1=14.8%*
CC(=O)c1cccc(Nc2cc(C)nc3c(C)cccc23)c1	i	i	i	i	-5.39*	-122.5%*	57.0%*	-26.0%*	52.5%*	52.5%*	i
COC(=O)c1ccccc1NC(=O)c1cc[n+]([O-])cc1	i	i	i	i	i	·	·	·	·	·	·
CSCCC(NC(=O)c1ccccc1Br)C(=O)N1CCCC(C(F)(F)F)C1 (stereo not given)	i	i	i	i	i	·	·	·	·	·	·
COc1cc(/C=C2/C(=O)N(c3cccc(Br)c3)N=C2C)cc(OC)c1O	i	i	i	i	-5.39*	i	i	-26.5%*	72.5%*	53.0%*	i
CCOC(=O)N1CCC(N2CCN(Cc3ccccc3)C(CCO)C2)CC1 (stereo not given)	i	i	i	i	i	·	·	·	·	·	·
CCOC(=O)C1=C(C)C/C(=N\NC(=O)c2ccccc2O)CC1	i	i	i	i	i	·	·	·	·	·	·
O=C(N/N=C/c1ccc2cccnc2c1)c1nc2ccccc2c(=O)[nH]1	i	i	i	i	i	·	·	·	·	·	·
Cc1ccc(CNC(=O)COc2ccc(C(=O)c3ccc(F)cc3)cc2)cc1	i	i	i	i	i	·	·	·	·	·	·
CCCn1c(=N)c(C#N)cc2c(=O)n3cccc(C)c3nc21	i	i	i	i	i	·	·	·	·	·	·
C=CCn1c(O)c(C2=c3ccccc3=NC2=O)sc1=Nc1ccc(O)cc1	i	i	i	i	-8.02*	·	·	·	·	54.9%*	i	TRPC4 sel inh 2=i;TRPC4 spec=-15.0%*;HEK293 MPD ctr 2-1=i;HEK293 MPD ctr-1=-137.5%*
CC(NC(=O)CSc1ncn[nH]1)c1ccc(Cl)cc1Cl (stereo not given)	i	i	i	i	i	·	·	·	·	·	·

Source: PubChem (Johns Hopkins Ion Channel Center)
